Active and inactive are the calls of the source. No cut-off for these calls is given here.

Data set [1] deals with T1, Hexokinase-4 (Homo sapiens, UniProt P35557).
T1 sequence (P35557 whole entry): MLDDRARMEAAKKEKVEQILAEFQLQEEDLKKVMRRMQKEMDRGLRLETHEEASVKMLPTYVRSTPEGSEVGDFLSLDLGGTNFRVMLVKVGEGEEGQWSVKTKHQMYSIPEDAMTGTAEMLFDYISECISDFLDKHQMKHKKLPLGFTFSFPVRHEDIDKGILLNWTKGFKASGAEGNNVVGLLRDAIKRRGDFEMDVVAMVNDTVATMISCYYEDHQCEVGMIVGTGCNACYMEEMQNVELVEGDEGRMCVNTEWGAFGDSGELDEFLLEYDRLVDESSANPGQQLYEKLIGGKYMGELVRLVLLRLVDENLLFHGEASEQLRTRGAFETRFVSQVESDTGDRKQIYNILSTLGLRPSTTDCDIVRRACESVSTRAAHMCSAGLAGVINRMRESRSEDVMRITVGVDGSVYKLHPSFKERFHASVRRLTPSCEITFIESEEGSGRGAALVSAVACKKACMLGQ
Briefly: Activation of human liver glucokinase expressed in Escherichia coli at 10 mM glucose concentration by glucose-6-phosphate coupled continuous spectrophotometric assay.

Data set [2] has as its target T1, Hexokinase-4. Briefly: Activation of human liver glucokinase expressed in Escherichia coli at 2.5 mM glucose concentration by glucose-6-phosphate coupled continuous spectrophotometric assay.
In another data set the test system is Mus musculus. Briefly: Hypoglycemic efficacy in high-fat diet-induced mouse assessed as acute glucose lowering at 10 mg/kg, po. Type of data set: functional, organism-based. More on the design: dose 10 mg/kg. Summed up:
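They received compound orally in 0.5% methylcellulose vehicle, or vehicle alone. Blood glucose was measured just before dosing and at 1, 2, 3 and 4 h after.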

The nature of data set [3]: AUC in Sprague-Dawley rat at 1 mg/kg, iv and 3 mg/kg, po. Type of data set: ADME, organism-based. The note with it: plasma. Summed up:
(§1)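 Male SD rats received 1 mg/kg iv or 3 mg/kg po. Plasma AUC, Cmax, T1/2, CLp and oral bioavailability (F) were derived from these dosings.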

The subject of data set [4] is Rattus norvegicus. The data set is described as follows: Hypoglycemic efficacy in Wistar rat assessed as reduction in area under the glucose curve at 1 mg/kg, po by oral glucose tolerance test. Also on record: scale not given: the % may be the effect or the level left. Format: functional. Summed up: (§2)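 In the Wistar rat OGTT, the compound was given orally. […] Groups were compared by one-way ANOVA followed by Dunnett's test, with significance at p < 0.05.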

Data set [5] concerns Rattus norvegicus. Briefly: Hypoglycemic efficacy in Wistar rat assessed as reduction in area under the glucose curve at 3 mg/kg, po by oral glucose tolerance test. Format: functional. Also on record: scale not given: the % may be the effect or the level left. Summed up:
as §2

Data set [6] in a line: Oral bioavailability in Beagle dog at 1 mg/kg, po. The note with it: in vivo.
A short description of data set [7]: AUC in Beagle dog at 0.3 mg/kg, iv and 1 mg/kg, po. Particulars: plasma.
A short description of data set [8]: Oral bioavailability in Sprague-Dawley rat at 3 mg/kg, po. Format: ADME, organism-based. Particulars: in vivo. Summed up: as §1
Data set [9] can be described thus: Cmax in Sprague-Dawley rat at 1 mg/kg, iv and 3 mg/kg, po. Format: ADME, organism-based. Particulars: in vivo. Summed up: as §1
The nature of data set [10]: Half life in Sprague-Dawley rat at 1 mg/kg, iv and 3 mg/kg, po. Format: ADME, organism-based. Particulars: in vivo. Summed up: as §1
Data set [11] can be described thus: Half life in Beagle dog at 0.3 mg/kg, iv and 1 mg/kg, po. The note with it: in vivo.
Data set [12] is described as follows: Plasma clearance in Sprague-Dawley rat at 1 mg/kg, iv and 3 mg/kg, po. Format: ADME, organism-based. Summed up: as §1
Data set [13] in a line: Cmax in Beagle dog at 0.3 mg/kg, iv and 1 mg/kg, po. The note with it: in vivo.

The EC50 is the midpoint of the concentration-response curve. With `CCS(=O)(=O)c1ccc(Oc2cc3nc(-c4ccccn4)[nH]c3cc2Cn2ccnc2)cc1`, the results for the EC50 on Hexokinase-4 [1] and on Hexokinase-4 [2] were 120 nM and 430 nM, respectively.

For the compound `CCS(=O)(=O)c1ccc(Oc2cc3nc(-c4ccccn4)[nH]c3cc2CN2CCCC2)cc1`, the EC50 at Hexokinase-4 [1] and at Hexokinase-4 [2] was greater than 5000 nM in each case.

In the case of `CCS(=O)(=O)c1ccc(Oc2cc3nc(-c4ccccn4)[nH]c3cc2Cc2nnnn2C)cc1`, the EC50 on Hexokinase-4 [1] is 70 nM; on Hexokinase-4 [2] it was 410 nM.

For the compound `CCS(=O)(=O)c1ccc(Oc2cc3nc(-c4ccccn4)[nH]c3cc2CN2CCCC2=O)cc1`, the EC50 on Hexokinase-4 [1] came to 60 nM; on Hexokinase-4 [2], 350 nM. Further, in the data set on Mus musculus, the result was Active.

`CCS(=O)(=O)c1ccc(Oc2cc3nc(-c4ccccn4)[nH]c3cc2CNC(C)=O)cc1`: the EC50 at Hexokinase-4 [1] worked out at 220 nM; at Hexokinase-4 [2], 1410 nM.

`CCS(=O)(=O)c1ccc(Oc2cc3nc(-c4ccccn4)[nH]c3cc2CN2CCOCC2=O)cc1`: the EC50 turned out to be 100 nM at Hexokinase-4 [1] and 280 nM on Hexokinase-4 [2].

On to `CCN(Cc1cc2nc(-c3ccccn3)[nH]c2cc1Oc1ccc(S(=O)(=O)CC)cc1)C(C)=O`, for which the EC50 came to 110 nM at Hexokinase-4 [1] and 500 nM on Hexokinase-4 [2].

On to `CCS(=O)(=O)c1ccc(Oc2cc3nc(-c4ccccn4)[nH]c3cc2CN(C)C(C)=O)cc1`, for which the EC50 on Hexokinase-4 [1] turned out to be 70 nM; on Hexokinase-4 [2], 300 nM. For the same compound, in the data set with Mus musculus, the result was Active.

As to `CCS(=O)(=O)c1ccc(Oc2cc3nc(-c4ccccn4)[nH]c3cc2CN2CCN(C)C2=O)cc1`, the results for the concentration giving a half-maximal response (EC50) on Hexokinase-4 [1] and at Hexokinase-4 [2] were 80 nM and 320 nM, respectively.

For `CCS(=O)(=O)c1ccc(Oc2cc3nc(-c4ccccn4)[nH]c3cc2CN2C(=O)COC2=O)cc1`, the half-maximal effective concentration (EC50) was 20 nM on Hexokinase-4 [1] and 90 nM on Hexokinase-4 [2]. Further, the outcome in the data set on Mus musculus was inactive.

Broadly, the AUC is concentration integrated over time. The bioavailability is the share of a dose that reaches the circulation, judged against a reference dose that is usually intravenous. For orientation: Cmax means the maximum level reached in the sampled fluid or tissue. The half-life is how long it takes for the measured level to halve. Turning to `CCS(=O)(=O)c1ccc(Oc2cc3nc(-c4ccccn4)[nH]c3cc2CN2C(=O)CCC2=O)cc1`, the EC50 at Hexokinase-4 [1] stood at 40 nM; on Hexokinase-4 [2], 160 nM. For the same compound, the result with Mus musculus was Active. Also, the AUC in data set [3] was determined as 0.5 µM·h; in [7] it was 4 µM·h. In addition, the Activity in the data set on Rattus norvegicus [4] turned out to be 19%; with Rattus norvegicus [5], 27%. Also, the bioavailability in data set [6] amounted to 41%; in data set [8], 16%. For the same compound, the Cmax in data set [9] and in data set [13] was 400 nM throughout. For the same compound, the values for the half-life in [10] and in [11] were 0.6 h and 6.4 h, respectively. Also, the clearance in [12] is 32 mL/min/kg.

Turning to `CCS(=O)(=O)c1ccc(Oc2cc3nc(-c4ccccn4)[nH]c3cc2CN2CCCS2(=O)=O)cc1`, the EC50 at Hexokinase-4 [1] is 90 nM; on Hexokinase-4 [2], 460 nM.

For the compound `CCS(=O)(=O)c1ccc(Oc2cc3nc(-c4ccccn4)[nH]c3cc2CN2CCOC2=O)cc1`, the figures for the EC50 on Hexokinase-4 [1] and at Hexokinase-4 [2] were 60 nM and 250 nM, respectively. In addition, the outcome in the data set on Mus musculus was inactive.

Take `CCS(=O)(=O)c1ccc(Oc2cc3[nH]c(-c4ccccn4)nc3cc2CCC(=O)N(C)C)cc1`: the EC50 turned out to be 120 nM at Hexokinase-4 [1] and 620 nM at Hexokinase-4 [2].

Regarding `CCS(=O)(=O)c1ccc(Oc2cc3nc(-c4ccccn4)[nH]c3cc2CN2CCNC2=O)cc1`, the EC50 at Hexokinase-4 [1] and at Hexokinase-4 [2] was greater than 5000 nM throughout.

For `CCS(=O)(=O)c1ccc(Oc2cc3nc(-c4ccccn4)[nH]c3cc2CN2C(=O)CN(C)C2=O)cc1`, the EC50 on Hexokinase-4 [1] came out at 60 nM; on Hexokinase-4 [2], 180 nM.

The values above are taken from ChEMBL document CHEMBL1152594, “The design and optimization of a series of 2-(pyridin-2-yl)-1H-benzimidazole compounds as allosteric glucokinase activators” (Bioorg Med Chem, 2009).
